15 compounds from ChEMBL document CHEMBL1153770, “Chemical constituents of Heteroplexis micocephala” (J Nat Prod, 2009) can be followed below.

pIC50: −log10 of the molar value. Active and inactive are the calls of the source. No cut-off for these calls is given here.

Test [1] concerns the target T1, Tyrosine-protein phosphatase non-receptor type 1 (Homo sapiens) (UniProt P18031).
T1 sequence (whole entry): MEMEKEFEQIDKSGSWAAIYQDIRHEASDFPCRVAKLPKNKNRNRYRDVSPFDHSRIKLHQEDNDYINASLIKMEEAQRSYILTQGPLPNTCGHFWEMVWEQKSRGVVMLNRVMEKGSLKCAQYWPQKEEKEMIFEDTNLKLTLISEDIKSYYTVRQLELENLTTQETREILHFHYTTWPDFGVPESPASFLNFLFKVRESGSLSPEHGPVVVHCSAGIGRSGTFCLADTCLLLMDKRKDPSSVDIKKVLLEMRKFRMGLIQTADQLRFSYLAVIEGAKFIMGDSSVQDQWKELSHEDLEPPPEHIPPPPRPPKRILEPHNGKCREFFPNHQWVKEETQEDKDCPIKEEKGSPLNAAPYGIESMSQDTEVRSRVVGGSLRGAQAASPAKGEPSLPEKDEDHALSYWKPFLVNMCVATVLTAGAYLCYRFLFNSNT
The test is described as follows: Inhibition of GST-tagged human recombinant PTP1B assessed as paranitrophenol accumulation at 10 uM after 10 mins by spectrophotometry.

The test system of test [2] is Human immunodeficiency virus 1. The test is described as follows: Antiviral activity against HIV1 NL4-3 co-transfected with VSV glycoprotein plasmid in human 293T cells after 48 hrs by luciferase reporter gene assay. Format: functional, organism-based. Particulars: for IC50: 293t; for pIC50: Human immunodeficiency virus 1, NL4-3, HEK-293T, 48 h, read-out: IC50. A digest of the protocol: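 Env-deficient pNL4-3.luc.R-E- HIV-1 vector pseudotyped with VSV-G, made by co-transfecting 293T cells, quantified by p24 ELISA and diluted to 0.2 ng p24/mL. Target 293T cells were seeded at 6 × 10^4 per well one day before infection. Compounds were preincubated with cells 15 min before adding virus, with a solvent-only blank. Cells were lysed 48 h post-infection.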

The next test concerns Liver microsomes. The test is described as follows: Antioxidant activity in rat liver microsomes assessed as inhibition of Fe(2+)-cystine-induced lipid peroxidation at 10 uM pretreated for 15 mins before Fe2+ challenge after 15 mins by TBA assay. Format: functional. Conditions: Microsome.
The subject of the next test is A2780. The test is described as follows: Cytotoxicity against human A2780 cells after 96 hrs by MTT assay. Particulars: for IC50: a2780; for pIC50: Homo sapiens, A2780, 96 h, read-out: IC50. Format: functional, cell-based.
A further test is filed under the species Rattus norvegicus. The test is described as follows: Antiinflammatory activity in rat PMNCs assessed as inhibition of platelet activating factor-induced beta-glucuronidase release at 10 uM treated 15 mins before PAF challenge after 10 mins. In kind it is functional.
In the next test the test system is PC-12. The test is described as follows: Neuroprotective activity against glutamate-induced rat PC12 cell death at 10 uM pretreated for 24 hrs before glutamate challenge after 24 hrs by MTT assay. Format: functional, cell-based. (Tetrazolium assays rely on reduction of a dye to a coloured formazan, in cell work by metabolically active cells.)

Turning to `CC(C)=C[C@@H]1OC(=O)/C(=C/CC/C(C)=C/CCC2=CC(=O)OC2)[C@@H]1O` [HETEROPLEXISOLIDE C], the result (in test [1]; in the test on Liver microsomes; in the test filed under Rattus norvegicus; with PC-12) was inactive. Moreover, the IC50 entry (in test [2]; with A2780) was “Not Active” each time.

For `C/C1=C/CC(C)(C)[C@@H]2CC[C@](C)(O)/C2=C/C1=O`, the outcome (in test [1]; in the test on Liver microsomes; in the test listed under Rattus norvegicus; in the test with PC-12) was inactive. The IC50 result (in test [2]; in the test with A2780) was “Not Active” in each case.

Turning to `Cc1cn([C@H]2C[C@H](N=[N+]=[N-])[C@@H](CO)O2)c(=O)[nH]c1=O` [ZIDOVUDINE], the pIC50 in test [2] is 7.32.

Consider `CC[C@@]1(O)C(=O)OCc2c1cc1n(c2=O)Cc2cc3ccccc3nc2-1` [CAMPTOTHECIN], for which the pIC50 with A2780 is 6.55.

Take `CCOC(C)(C)CC(=O)c1cc(C(C)=O)ccc1OC`: the outcome (in test [1]; in the test on Liver microsomes; in the test listed under Rattus norvegicus; with PC-12) was inactive. In addition, the IC50 result (in test [2]; in the test on A2780) was “Not Active” in each case.

In the case of `CC(=O)CC/C=C1\C[C@@H](C=C(C)C)OC1=O` [HETEROPLEXISOLIDE E], the result (in test [1]; with Liver microsomes; in the test filed under Rattus norvegicus; with PC-12) was inactive. Besides, the IC50 result (in test [2]; in the test with A2780) was “Not Active” in each case.

As for `CC(C)=C[C@@H]1OC(=O)[C@H](/C=C/C/C(C)=C/CCC2=CC(=O)OC2)[C@@H]1O` [HETEROPLEXISOLIDE D], the outcome (in test [1]; with Liver microsomes; in the test listed under Rattus norvegicus; with PC-12) was inactive. In addition, the IC50 result in test [2] is reported as “Not Active”. For the same compound, the pIC50 with A2780 is 5.36.

In the case of `C/C1=C/CC(C)(C)[C@@H]2CC[C@@](C)(O)/C2=C/C1=O`, the outcome (in test [1]; with Liver microsomes; in the test filed under Rattus norvegicus; in the test with PC-12) was inactive. Besides, the IC50 result (in test [2]; with A2780) was “Not Active” throughout.

Take `C/C=C(/C)C(=O)OC/C=C/c1cc(OC)c(OC(=O)/C(C)=C\C)c(OC)c1`: the outcome (in test [1]; with Liver microsomes; in the test filed under Rattus norvegicus; in the test on PC-12) was inactive. The pIC50 in test [2] is 5.39. Moreover, the IC50 entry in the test on A2780 was “Not Active”.

With `CC(C)=C[C@@H]1C/C(=C\CC/C(C)=C/CCC2=CC(=O)OC2)C(=O)O1` [HETEROPLEXISOLIDE A], the result (in test [1]; with Liver microsomes; in the test listed under Rattus norvegicus; in the test on PC-12) was inactive. For the same compound, the IC50 entry (in test [2]; with A2780) was “Not Active” in each case.

`COc1ccc(C(C)=O)cc1C(=O)CC(C)(C)O`: the result (in test [1]; with Liver microsomes; in the test listed under Rattus norvegicus; in the test on PC-12) was inactive. Also, the IC50 entry (in test [2]; with A2780) was “Not Active” throughout.

`C/C=C(/C)C(=O)OC/C=C/c1cc(OC)c(OC(=O)[C@@H](C)CC)c(OC)c1`: the result (in test [1]; in the test on Liver microsomes; in the test listed under Rattus norvegicus; with PC-12) was inactive. In addition, the IC50 entry (in test [2]; in the test with A2780) was “Not Active” each time.

On to `C/C=C(/C)C(=O)OC/C=C/c1cc(OC)c(OC)c(OC)c1`, for which the outcome (in test [1]; in the test with Liver microsomes; in the test listed under Rattus norvegicus; with PC-12) was inactive. The IC50 entry (in test [2]; in the test with A2780) was “Not Active” throughout.

As to `C[C@]12C[C@@H](c3ccoc3)OC(=O)[C@@H]1CC[C@@]13COC(=O)[C@@H]1C=CC(=O)[C@H]23` [8-EPIRHYNCHOSPERIN A], the outcome (in test [1]; in the test on Liver microsomes; in the test filed under Rattus norvegicus; in the test on PC-12) was inactive. The IC50 entry (in test [2]; in the test with A2780) was “Not Active” each time.

For `C=C(CC/C=C1\C[C@@H](C=C(C)C)OC1=O)C(O)CCC1=CC(=O)OC1` (stereo not given in full) [HETEROPLEXISOLIDE B], the result (in test [1]; in the test with Liver microsomes; in the test listed under Rattus norvegicus; with PC-12) was inactive. The IC50 entry (in test [2]; in the test on A2780) was “Not Active” throughout.

As usually defined, the pIC50 is −log10 of the IC50, conventionally taken in molar units.
